Activity calls are given as the source filed them. The calls are words filed in the database; no cut-off is given here.
How the values were obtained:
A549 = assay: Cytotoxicity against human A549 cells after 3 days by MTT assay; settings: A549, 3 days
MDA-MB-435 = assay: Cytotoxicity against human MDA-MB-435 cells after 3 days by MTT assay; settings: MDA-MB-435, 3 days
LoVo = assay: Cytotoxicity against human LoVo cells after 3 days by MTT assay
[1] = system: Lewis lung carcinoma cell line; assay: Antitumor activity against mouse LLC transplanted in C57BL/6 mouse assessed as tumor growth inhibition at 0.5 mg/kg, ip qd for 5 days; type: functional; settings: 120 h, route intraperitoneal
Outline: (§1)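 Male C57BL/6 mice (18–20 g) received Lewis lung carcinoma cells subcutaneously in the right axilla. Starting 3 days after implantation, they were dosed i.p. once daily for 5 consecutive days; controls received normal saline. Tumors were excised and weighed on day 14 post-implantation. Growth inhibition was calculated from the average tumor weight of the test group versus the control group.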

Mus musculus [2] = assay: Toxicity in C57BL/6 mouse assessed as body weight at 0.5 mg/kg, ip qd for 5 days ( RVb = 19.06 +/- 1.35 g); type: organism-based; design: dose 0.5 mg/kg, route intraperitoneal; settings: in vivo, 120 h
[3] = system: Lewis lung carcinoma cell line; assay: Antitumor activity against mouse LLC transplanted in C57BL/6 mouse assessed as tumor weight at 0.5 mg/kg, ip qd for 5 days (RVb = 1.8 +/- 0.47 g); type: functional; settings: route intraperitoneal
Outline: as §1

Mus musculus [4] = assay: Toxicity in C57BL/6 mouse at 0.5 mg/kg, ip qd for 5 days; type: organism-based; design: dose 0.5 mg/kg, route intraperitoneal; settings: in vivo, 120 h
[5] = molecular target: T1, Topoisomerase I (Bos taurus) (UniProt Q2HPH0); assay: Inhibition of calf thymus topoisomerase 1-mediated relaxation of supercoiled pBR322 by agarose gel electrophoresis
T1 sequence (whole entry): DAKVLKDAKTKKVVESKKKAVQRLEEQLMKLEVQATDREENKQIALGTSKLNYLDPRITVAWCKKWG
Outline: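 Reactions incubated 15 min at 37 °C, then stopped with SDS (0.5% final). After loading buffer was added, products were separated on 0.8% agarose in TAE buffer for 40 min at 120 V. Gels were stained with ethidium bromide at room temperature and photographed under UV transillumination.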

## CCC1(O)CC(=O)OCc2c1cc1n(c2=O)Cc2c-1nc1ccc(O)cc1c2C (centres undefined)
A549
  IC50: 9.89 µM
MDA-MB-435
  IC50: 3.39 µM
LoVo
  IC50: 7.09 µM

## CCC1(O)CC(=O)OCc2c1cc1n(c2=O)Cc2c-1nc1cccc(OC)c1c2C (centres undefined)
A549
  IC50: 10.9 µM
[1]
  inhibition in vivo at 0.5 mg/kg: 23.2%
Mus musculus [2]
  Activity: 19.77 g
MDA-MB-435
  IC50: 7.73 µM
[3]
  Activity: 1.38 g
LoVo
  IC50: 5.47 µM
Mus musculus [4]
  Activity: Non-toxic

## CCC1(O)CC(=O)OCc2c1cc1n(c2=O)Cc2c-1nc1ccc(C(F)(F)F)cc1c2C (centres undefined)
A549
  IC50: > 225 µM
MDA-MB-435
  IC50: > 225 µM
LoVo
  IC50: > 225 µM

## CCC1(O)CC(=O)OCc2c1cc1n(c2=O)Cc2c-1nc1ccccc1c2C (centres undefined)
[5]
  inhibition: Active
A549
  IC50: 0.468 µM
[1]
  inhibition in vivo at 0.5 mg/kg: 41.2%
Mus musculus [2]
  Activity: 18.8 g
MDA-MB-435
  IC50: 3.88 µM
[3]
  Activity: 1.06 g
LoVo
  IC50: 1.16 µM
Mus musculus [4]
  Activity: Non-toxic

## CCC1(O)CC(=O)OCc2c1cc1n(c2=O)Cc2c-1nc1ccc(OC)cc1c2C (centres undefined)
A549
  IC50: 3.52 µM
MDA-MB-435
  IC50: 2.61 µM
LoVo
  IC50: 1.32 µM

## CCC1(O)CC(=O)OCc2c1cc1n(c2=O)Cc2c-1nc1ccc(Br)cc1c2C (centres undefined)
A549
  IC50: 29.1 µM
MDA-MB-435
  IC50: 30.9 µM
LoVo
  IC50: 2.31 µM

## CCC1(O)CC(=O)OCc2c1cc1n(c2=O)Cc2c-1nc1ccc(Br)cc1c2C(F)(F)F (racemic)
A549
  IC50: 27.9 µM
MDA-MB-435
  IC50: 11 µM
LoVo
  IC50: 13.3 µM

## CCC1(O)CC(=O)OCc2c1cc1n(c2=O)Cc2c-1nc1ccccc1c2C(F)(F)F (racemic)
[5]
  inhibition: Active
A549
  IC50: 0.313 µM
[1]
  inhibition in vivo at 0.5 mg/kg: 45.6%
Mus musculus [2]
  Activity: 19.16 g
MDA-MB-435
  IC50: 2.33 µM
[3]
  Activity: 0.98 g
LoVo
  IC50: 1.29 µM
Mus musculus [4]
  Activity: Non-toxic

## CCC1(O)CC(=O)OCc2c1cc1n(c2=O)Cc2c-1nc1ccc(C(F)(F)F)cc1c2C(F)(F)F (racemic)
A549
  IC50: 20.3 µM
MDA-MB-435
  IC50: 5.32 µM
LoVo
  IC50: 22.9 µM

## CCC1(O)CC(=O)OCc2c1cc1n(c2=O)Cc2c-1nc1ccc(OC)cc1c2C(F)(F)F (racemic)
A549
  IC50: 0.832 µM
MDA-MB-435
  IC50: 21.4 µM
LoVo
  IC50: 14.6 µM

## CCC1(O)CC(=O)OCc2c1cc1n(c2=O)Cc2c-1nc1ccc(O)cc1c2C(F)(F)F (racemic)
A549
  IC50: 16.2 µM
MDA-MB-435
  IC50: 11.2 µM
LoVo
  IC50: 4.01 µM

## CCC1(O)CC(=O)OCc2c1cc1n(c2=O)Cc2c-1nc1cccc(OC)c1c2C(F)(F)F (racemic)
A549
  IC50: 5.13 µM
MDA-MB-435
  IC50: 2.87 µM
LoVo
  IC50: 3.43 µM

## CC[C@@]1(O)C(=O)OCc2c1cc1n(c2=O)Cc2cc3c(CN(C)C)c(O)ccc3nc2-1 [TOPOTECAN]
[1]
  inhibition in vivo at 0.5 mg/kg: 47.5%
Mus musculus [2]
  Activity: 19.24 g
[3]
  Activity: 0.94 g
Mus musculus [4]
  Activity: Non-toxic

— ChEMBL document CHEMBL1177840, “Trifluoromethyl-promoted homocamptothecins: synthesis and biological activity” (Eur J Med Chem, 2010)
